Results as given in ChEMBL document CHEMBL4823247, “Natural Isoflavones and Semisynthetic Derivatives as Pancreatic Lipase Inhibitors” (J Nat Prod, 2021).
Active and inactive are the calls of the source. The calls are words filed in the database; no cut-off is given here.

How the values were obtained:
[1] = Inhibition of pig pancreatic lipase type 2 using p-nitrophenyl butyrate as substrate preincubated with enzyme for 10 mins followed by susbtrate addition and measured after 30 mins by spectrophotometric analysis; set-up: species or system Sus scrofa
In short: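 PL (300 U/mL stock, in 50 mM phosphate buffer pH 7.2) was preincubated with compound aliquots (MeOH or MeOH:DMSO 95:5 stocks) for 10 min at 37 °C. p-Nitrophenyl butyrate (3.2 mM stock) was then added and incubated 30 min at 37 °C with shaking, read at 405 nm. Five concentrations per compound, in triplicate. % inhibition was taken from absorbance vs no-compound control, and IC50 by regression.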

Sus scrofa [2] = organism: Sus scrofa; assay: Binding affinity to pig pancreatic lipase type 2 assessed as quenching rate constant at 27 degC measured after 1 min by Stern-Volmer plot analysis
In short: (§1)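 Intrinsic Trp fluorescence titration of PL, 1.1 μM in 0.1 M phosphate buffer with 0.1 M NaCl, pH 7.4, by successive 1 or 2 μL additions of compound. Run at 27, 32 and 37 °C, each in triplicate. Excitation 285 nm, slits 10 nm. Spectrum recorded 1 min after each addition. Intensity at the emission maximum was used for Stern–Volmer plots.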

Sus scrofa [3] = organism: Sus scrofa; assay: Binding affinity to pig pancreatic lipase type 2 assessed as binding constant at 32 degC measured after 1 min by Stern-Volmer plot analysis; in short: as §1
Sus scrofa [4] = organism: Sus scrofa; assay: Binding affinity to pig pancreatic lipase type 2 assessed as decrease in fluorescence intensity at 37 degC measured after 1 min by fluorescence spectral analysis; in short: as §1
Sus scrofa [5] = organism: Sus scrofa; assay: Binding affinity to pig pancreatic lipase type 2 assessed as Stern-Volmer quenching constant at 37 degC measured after 1 min by Stern-Volmer plot analysis; in short: as §1
Sus scrofa [6] = organism: Sus scrofa; assay: Binding affinity to pig pancreatic lipase type 2 assessed as Stern-Volmer quenching constant at 27 degC measured after 1 min by Stern-Volmer plot analysis; in short: as §1
Sus scrofa [7] = organism: Sus scrofa; assay: Binding affinity to pig pancreatic lipase type 2 assessed as decrease in fluorescence intensity at 27 degC measured after 1 min by fluorescence spectral analysis; in short: as §1
Sus scrofa [8] = organism: Sus scrofa; assay: Binding affinity to pig pancreatic lipase type 2 assessed as bathochromic shift of maximum fluorescence intensity at 32 degC measured after 1 min by fluorescence spectral analysis; in short: as §1
Sus scrofa [9] = organism: Sus scrofa; assay: Binding affinity to pig pancreatic lipase type 2 assessed as decrease in fluorescence intensity at 32 degC measured after 1 min by fluorescence spectral analysis; in short: as §1
[10] = Competitive inhibition of pig pancreatic lipase type 2 using varying concentrations of p-nitrophenyl butyrate as substrate measured every 1 min for 30 mins by Lineweaver-Burk plot analysis; set-up: species or system Sus scrofa
In short: (§2)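 A405 was read every 1 min for 30 min. Mode of inhibition was from Lineweaver–Burk plots of 1/v0 vs 1/[S]. Ki and K'i were obtained from replots of slope and y-intercept versus inhibitor concentration.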

Sus scrofa [11] = organism: Sus scrofa; assay: Binding affinity to pig pancreatic lipase type 2 assessed as quenching rate constant at 32 degC measured after 1 min by Stern-Volmer plot analysis; in short: as §1
Sus scrofa [12] = organism: Sus scrofa; assay: Binding affinity to pig pancreatic lipase type 2 assessed as binding constant at 37 degC measured after 1 min by Stern-Volmer plot analysis; in short: as §1
Sus scrofa [13] = organism: Sus scrofa; assay: Binding affinity to pig pancreatic lipase type 2 assessed as binding constant at 27 degC measured after 1 min by Stern-Volmer plot analysis; in short: as §1
Sus scrofa [14] = organism: Sus scrofa; assay: Binding affinity to pig pancreatic lipase type 2 assessed as Stern-Volmer quenching constant at 32 degC measured after 1 min by Stern-Volmer plot analysis; in short: as §1
Sus scrofa [15] = organism: Sus scrofa; assay: Binding affinity to pig pancreatic lipase type 2 assessed as bathochromic shift of maximum fluorescence intensity at 27 degC measured after 1 min by fluorescence spectral analysis; in short: as §1
Sus scrofa [16] = organism: Sus scrofa; assay: Binding affinity to pig pancreatic lipase type 2 assessed as quenching rate constant at 37 degC measured after 1 min by Stern-Volmer plot analysis; in short: as §1
Sus scrofa [17] = organism: Sus scrofa; assay: Binding affinity to pig pancreatic lipase type 2 assessed as bathochromic shift of maximum fluorescence intensity at 37 degC measured after 1 min by fluorescence spectral analysis; in short: as §1
[18] = Non-competitive inhibition of pig pancreatic lipase type 2 using varying concentrations of p-nitrophenyl butyrate as substrate measured every 1 min for 30 mins by Lineweaver-Burk plot analysis; set-up: species or system Sus scrofa; in short: as §2

Structure (SMILES) | IC50 [1] [µM] | Kq (Sus scrofa [2]) | Ka (Sus scrofa [3]) | Activity (Sus scrofa [4]) | KSV (Sus scrofa [5]) | KSV (Sus scrofa [6]) | Activity (Sus scrofa [7]) | Activity (Sus scrofa [8]) | Activity (Sus scrofa [9]) | Ki [10] [µM] | Kq (Sus scrofa [11]) | Ka (Sus scrofa [12]) | Ka (Sus scrofa [13]) | KSV (Sus scrofa [14]) | Activity (Sus scrofa [15]) | Kq (Sus scrofa [16]) | Activity (Sus scrofa [17]) | Ki [18] [µM]
COc1ccc(-c2coc3c(O)c(O)ccc3c2=O)cc1 | 93 | – | – | – | – | – | – | – | – | – | – | – | – | – | – | – | – | –
O=c1c(-c2ccc(O)c(O)c2)coc2cc(O)ccc12 | 70 | – | – | – | – | – | – | – | – | – | – | – | – | – | – | – | – | –
COc1ccc2c(=O)c(-c3ccc(OC)c(OC)c3)coc2c1 | 360 | – | – | – | – | – | – | – | – | – | – | – | – | – | – | – | – | –
O=c1c(-c2cc(Br)c(O)c(Br)c2)coc2c(Br)c(O)ccc12 | 63 | 0.36 10^13L/mol.s | 1.99 10^4L/mol | Active | 1.11 10^4L/mol | 0.58 10^4L/mol | Active | Active | Active | 90 | 0.6 10^13L/mol.s | 3.21 10^4L/mol | 0.32 10^4L/mol | 0.96 10^4L/mol | Active | 0.7 10^13L/mol.s | Active | 1200
COc1ccc(-c2coc3c(Br)c(O)ccc3c2=O)cc1Br | 100 | – | – | – | – | – | – | – | – | – | – | – | – | – | – | – | – | –
Cc1cc(O)cc2occ(-c3ccc(O)c(O)c3)c(=O)c12 | 92 | – | – | – | – | – | – | – | – | – | – | – | – | – | – | – | – | –
CC(=O)Oc1ccc2c(=O)c(-c3ccc(OC(C)=O)c(OC(C)=O)c3)coc2c1 | 122 | – | – | – | – | – | – | – | – | – | – | – | – | – | – | – | – | –
COc1ccc(-c2coc3c(Br)c(O)ccc3c2=O)cc1 | 87 | 2.95 10^13L/mol.s | 8.47 10^4L/mol | Active | 2.29 10^4L/mol | 4.69 10^4L/mol | Active | Active | Active | 320 | 2.1 10^13L/mol.s | 1.47 10^4L/mol | 12.4 10^4L/mol | 3.34 10^4L/mol | Active | 1.43 10^13L/mol.s | Active | 1900
O=c1c(-c2ccc(O)cc2)coc2cc(O)ccc12 [DAIDZEIN] | 83 | 5.62 10^13L/mol.s | 1.2 10^4L/mol | Active | 4.08 10^4L/mol | 8.95 10^4L/mol | Active | Active | Active | 300 | 3.11 10^13L/mol.s | 1.02 10^4L/mol | 5.3 10^4L/mol | 4.94 10^4L/mol | Active | 2.57 10^13L/mol.s | Active | 630
COc1ccc(-c2coc3cc(O)ccc3c2=O)cc1 [FORMONONETIN] | 120 | 0.45 10^13L/mol.s | 0.22 10^4L/mol | Active | 1.06 10^4L/mol | 0.72 10^4L/mol | Active | Active | Active | 640 | 0.64 10^13L/mol.s | 0.27 10^4L/mol | 0.16 10^4L/mol | 1.02 10^4L/mol | Active | 0.66 10^13L/mol.s | Active | 2900
O=c1c(-c2ccc(O)cc2)coc2cc(O)cc(O)c12 [GENISTEIN] | 60 | 1.18 10^13L/mol.s | 0.87 10^4L/mol | Active | 1.07 10^4L/mol | 1.88 10^4L/mol | Active | Active | Active | 80 | 0.94 10^13L/mol.s | 0.44 10^4L/mol | 1.24 10^4L/mol | 1.5 10^4L/mol | Active | 0.67 10^13L/mol.s | Active | –
CCCCCCCCCCC[C@@H](C[C@@H]1OC(=O)[C@H]1CCCCCC)OC(=O)[C@H](CC(C)C)NC=O [ORLISTAT] | 0.6 | – | – | – | – | – | – | – | – | – | – | – | – | – | – | – | – | –
